Test results taken from ChEMBL document CHEMBL5150021, “Identification of 5-(Aryl/Heteroaryl)amino-4-quinolones as Potent Membrane-Disrupting Agents to Combat Antibiotic-Resistant Gram-Positive Bacteria” (J Med Chem, 2022).
Converted amounts (≈) assume the structure as drawn. The source made the active and inactive calls. The rule behind the calls is not given here.

Tests used:
Enterococcus faecalis [1] = experiment: Antibacterial activity against Enterococcus faecalis DHMC #1 assessed as inhibition of bacterial growth incubated for 24 hrs by CLSI based method; format: functional
Outline: (§1)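 Broth microdilution per CLSI. Equal volume of twofold serial compound dilutions added. Incubated stationary at 37 °C for 24 h. MIC taken as lowest concentration giving complete inhibition of visible growth. Oxacillin control for Gram-positives, ceftriaxone for Gram-negatives.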

Cell membrane [2] = experiment: Induction of cell membrane damage in Staphylococcus aureus USA300 assessed as membrane wrinkling at 1 times MIC measured after 1 hrs by TEM analysis
Outline: (§2)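 Fixed in glutaraldehyde/paraformaldehyde in cacodylate pH 7.4, post-fixed with osmium tetroxide, stained with uranyl acetate, resin-embedded, thin-sectioned and imaged by TEM.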

Staphylococcus aureus [3] = experiment: Antibacterial activity against methicillin resistant Staphylococcus aureus FPR3757 assessed as inhibition of bacterial growth incubated for 24 hrs by CLSI based method; format: functional; details: read-out: MIC100
Outline: (§3)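 It was mixed 1:1 with twofold serial compound dilutions and incubated stationary at 37 °C for 24 h. MIC was the lowest concentration giving complete inhibition of observable growth, with an oxacillin control.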

[4] = test system: Staphylococcus epidermidis; experiment: Antibacterial activity against Staphylococcus epidermidis NIF104008 assessed as inhibition of bacterial growth incubated for 24 hrs by CLSI based method; format: functional; outline: as §1
Vero [5] = experiment: Cytotoxicity against African green monkey Vero cells assessed as increase in LDH release at 0.47 to 30 uM incubated for 24 hrs; format: toxicity, cell-based; details: chlorocebus sabaeus, dose 0.47-30 µM
Outline: (§4)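 Confluent Vero cells (maintained in RPMI 1640 + 10% FBS, 37 °C, 5% CO2) exposed to compound at 0.47–30 μM (twofold dilutions) in serum-free medium for 24 h at 37 °C. LDH in supernatant is measured colorimetrically at 490 nm and expressed as percent of 2% detergent positive control.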

[6] = Half life in CD-1 mouse at 0.5 mg/kg, iv administered as single dose and measured for 24 hrs by LC-MS/MS analysis; format: ADME, organism-based; details: in vivo
Outline: (§5)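 Six-week-old female CD-1 mice (n = 3 per route). Dosing: single 0.5 mg/kg i.v. in 5% DMA/95% (4% Cremophor EL), or 10 mg/kg oral gavage in 5% DMA/60% PEG 300/35% D5W. Tail-vein blood is collected to 24 h into K2EDTA, and plasma is analysed by LC-MS/MS. Parameters come from noncompartmental analysis.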

Staphylococcus aureus [7] = experiment: Antibacterial activity against methicillin-resistant Staphylococcus aureus MW2 assessed as inhibition of bacterial growth incubated for 24 hrs by CLSI based method; format: functional; outline: as §1
Staphylococcus aureus [8] = experiment: Antibacterial activity against methicillin-resistant Staphylococcus aureus NRS71 assessed as inhibition of bacterial growth incubated for 24 hrs by CLSI based method; format: functional; outline: as §1
[9] = AUC (0 to 24 hrs) in CD-1 mouse at 0.5 mg/kg, iv administered as single dose and measured for 24 hrs by LC-MS/MS analysis; format: ADME, organism-based; design: time 24 hrs, dose 0.5 mg/kg, route iv; details: in vivo
Outline: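 Six-week-old female CD-1 mice (20–25 g; n = 3) received one intravenous injection at 0.5 mg/kg in 5% DMA:95% (4% Cremophor EL). […] Plasma was stored at −80 °C and quantified by LC-MS/MS. AUC came from noncompartmental analysis, reported as mean ± SD.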

[10] = Cmax in CD-1 mouse at 10 mg/kg, po administered as single dose and measured for 24 hrs by LC-MS/MS analysis; format: ADME, organism-based; design: time 24 hrs, dose 10 mg/kg, route po; details: in vivo
Staphylococcus aureus [11] = experiment: microbe, parasite or virus in culture; details: USA300 FPR3757, 24 h
Enterococcus faecium [12] = experiment: Antibacterial activity against Enterococcus faecium ATCC19579 assessed as inhibition of bacterial growth incubated for 24 hrs by CLSI based method; format: functional; outline: as §1
[13] = AUC (0 to 24 hrs) in CD-1 mouse at 10 mg/kg, po administered as single dose and measured for 24 hrs by LC-MS/MS analysis; format: ADME, organism-based; design: time 24 hrs, dose 10 mg/kg, route po; details: in vivo
Staphylococcus aureus [14] = experiment: Antibacterial activity against methicillin-resistant Staphylococcus aureus N315 assessed as inhibition of bacterial growth incubated for 24 hrs by CLSI based method; format: functional; outline: as §1
[15] = Oral bioavailability in CD-1 mouse at 10 mg/kg administered as single dose and measured for 24 hrs by LC-MS/MS analysis; format: ADME, organism-based; details: in vivo; outline: as §5
Cell membrane [16] = experiment: Induction of cell membrane damage in Staphylococcus aureus USA300 assessed as cross-wall-septum formation with reduced splitting at 1 times MIC measured after 10 mins by TEM analysis; format: subcellular
Candida albicans = experiment: Antifungal activity against Candida albicans SC5314 assessed as inhibition of bacterial growth incubated for 24 hrs by CLSI based method; format: functional
Outline: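 Broth microdilution per CLSI. It is mixed 1:1 with twofold serial compound dilutions and incubated stationary at 35 °C for 24 h. MIC is read as the lowest concentration with no observable growth.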

Escherichia coli = experiment: Antibacterial activity against Escherichia coli DHMC-1 assessed as inhibition of bacterial growth incubated for 24 hrs by CLSI based method; format: functional; outline: as §1
Cell membrane [17] = experiment: Induction of cell membrane damage in Staphylococcus aureus USA300 assessed as mesosome-like membrane inclusions at 1 times MIC measured after 1 hrs by TEM analysis; outline: as §2
Vero [18] = experiment: Cytotoxicity against African green monkey Vero cells assessed as increase in LDH release at 30 uM incubated for 24 hrs relative to control; format: toxicity, cell-based; details: chlorocebus sabaeus; outline: as §4
[19] = Kinetic aqueous solubility of the compound in DPBS at pH 7.4 at 100 ug/ml measured after 6 hrs by LC-MS/MS analysis; format: physicochemical; details: buffer, pH 7.4, 6 h, dose 100 µg/ml
Enterobacter cloacae = experiment: Antibacterial activity against Enterobacter cloacae ND-21 assessed as inhibition of bacterial growth incubated for 24 hrs by CLSI based method; format: functional; outline: as §1
Staphylococcus aureus [20] = experiment: Antibacterial activity against methicillin resistant Staphylococcus aureus FPR3757 assessed as inhibition of bacterial growth incubated for 24 hrs in presence of 10% mouse serum by CLSI based method; format: functional
Outline: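 CLSI broth microdilution against MRSA FPR3757 (USA300) in Mueller–Hinton broth supplemented with 10% serum (fetal bovine or mouse). Inoculum 10⁶ CFU/mL with twofold serial compound dilutions, stationary incubation at 37 °C for 24 h. MIC read as lowest concentration with complete inhibition of visible growth.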

Staphylococcus aureus [21] = experiment: Antibacterial activity against methicillin-resistant Staphylococcus aureus COL assessed as inhibition of bacterial growth incubated for 24 hrs by CLSI based method; format: functional; outline: as §1
[22] = test system: Staphylococcus epidermidis; experiment: Antibacterial activity against Staphylococcus epidermidis NIF104003 assessed as inhibition of bacterial growth incubated for 24 hrs by CLSI based method; format: functional; outline: as §1
Cell membrane [23] = experiment: Induction of cell membrane damage in Staphylococcus aureus USA300 assessed as bulging of the septum at 1 times MIC measured after 1 hrs by TEM analysis; outline: as §2
[24] = Volume of distribution in CD-1 mouse at 0.5 mg/kg, iv administered as single dose and measured for 24 hrs by LC-MS/MS analysis; format: ADME, organism-based; details: in vivo; outline: as §5
Enterococcus faecalis [25] = experiment: Antibacterial activity against Enterococcus faecalis ATCC700802 assessed as inhibition of bacterial growth incubated for 24 hrs by CLSI based method; format: functional; outline: as §1
Enterococcus faecium [26] = experiment: Antibacterial activity against Enterococcus faecium DHMC #1 assessed as inhibition of bacterial growth incubated for 24 hrs by CLSI based method; format: functional; outline: as §1
[27] = Cytotoxicity against sheep erythrocytes assessed as reduction in cell viability; format: toxicity, cell-based, Ovis aries, Erythrocyte
Outline: (§6)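 4% sheep erythrocytes mixed 1:1 with twofold serial compound dilutions in PBS, incubated stationary 1 h at 37 °C, then centrifuged at 500g for 5 min. Supernatant A540 is measured and percent hemolysis is calculated relative to DMSO vehicle (0%) and Triton X-100 (100%). Triplicate, mean ± SD.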

Staphylococcus aureus [28] = experiment: Antibacterial activity against community-associated methicillin-resistant Staphylococcus aureus USA300 FPR3757 assessed as inhibition of bacterial growth incubated for 24 hrs by CLSI based method; format: functional; outline: as §3
Erythrocyte = experiment: Hemolytic activity in sheep erythrocytes at 32 ug/ml incubated for 1 hr; format: toxicity, cell-based, Ovis aries; details: dose 32 µg/ml; outline: as §6
Klebsiella pneumoniae = experiment: Antibacterial activity against Klebsiella pneumoniae 7117 assessed as inhibition of bacterial growth incubated for 24 hrs by CLSI based method; format: functional; outline: as §1
[29] = Protein binding in human plasma at […] incubated for 4 hrs under shaking condition by LC-MS/MS based equilibrium dialysis method; format: ADME, cell-free
Outline: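 Rapid equilibrium dialysis (8k MWCO). Compound is spiked into human plasma at 10 μg/mL and dialysed against DPBS pH 7.4 with shaking for 4 h at 37 °C. Matrices are matched, proteins precipitated with methanol containing internal standard, and both chambers quantified by LC-MS/MS against a calibration curve. Percent free and bound are calculated from chamber concentrations.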

[30] = Therapeutic index, ratio of CC50 for Cytotoxicity against sheep erythrocytes to MIC for antibacterial activity against methicillin resistant Staphylococcus aureus FPR3757; format: toxicity
Outline: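 Ratio of erythrocyte CC50 to MRSA FPR3757 MIC. For hemolysis, 4% washed sheep erythrocytes were mixed 1:1 with twofold compound dilutions in PBS and incubated 1 h at 37 °C. Supernatant A540 was read after centrifugation and normalized between DMSO and Triton X-100 (100% lysis). Triplicates. Highest concentration tested: 32 μg/mL.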

O=c1cc(C(F)(F)F)[nH]c2cc(C(F)(F)F)cc(Nc3ccc(C(F)(F)F)cn3)c12
MIC (Enterococcus faecalis [1]): 2 µg/mL (≈ 4.53 µM)
Activity (Cell membrane [2]): Active
MIC (Staphylococcus aureus [3]): < 0.0625 µg/mL
MIC [4]: < 0.06 µg/mL
Activity (Vero [5]): Non-Toxic
t1/2 [6]: 1.88 h
MIC (Staphylococcus aureus [7]): < 0.06 µg/mL
MIC (Staphylococcus aureus [8]): < 0.06 µg/mL
AUC [9]: 4200 ng·h/mL
Cmax [10]: 3100 ng/mL
MBC (Staphylococcus aureus [11]): 2 µg/mL (≈ 4.53 µM)
MIC (Enterococcus faecium [12]): < 0.06 µg/mL
AUC [13]: 43300 ng·h/mL
MIC (Staphylococcus aureus [14]): < 0.06 µg/mL
F [15]: 51.6%
Activity (Cell membrane [16]): Active
MIC (Candida albicans): 256 µg/mL (≈ 580 µM)
MIC (Escherichia coli): > 128 µg/mL
Activity (Cell membrane [17]): Active
Activity (Vero [18]): 20%
Kinetic_solubility [19]: 2.4 µg/mL
MIC (Enterobacter cloacae): > 128 µg/mL
MIC (Staphylococcus aureus [20]): 4 µg/mL
MIC (Staphylococcus aureus [21]): < 0.06 µg/mL
MIC [22]: < 0.06 µg/mL
Activity (Cell membrane [23]): Active
Vd [24]: 0.322 L/kg
MIC (Enterococcus faecalis [25]): 2 µg/mL (≈ 4.53 µM)
MIC (Enterococcus faecium [26]): 2 µg/mL (≈ 4.53 µM)
CC50 [27]: > 32 µg/mL
MIC (Staphylococcus aureus [28]): 0.0625 µg/mL (≈ 0.142 µM)
Activity (Erythrocyte): Non-Toxic
MIC (Klebsiella pneumoniae): > 128 µg/mL
PPB [29]: 99.7%

O=c1cc(C(F)(F)F)[nH]c2cc(C(F)(F)F)cc(Nc3ccc(F)c(F)c3)c12
MIC (Staphylococcus aureus [3]): < 0.0625 µg/mL
selectivity ratio [30]: > 500
CC50 [27]: > 32 µg/mL
Activity (Erythrocyte): Non-Toxic

O=c1cc(C(F)(F)F)[nH]c2cc(C(F)(F)F)cc(Nc3ccc(Cl)c(Cl)c3)c12
MIC (Staphylococcus aureus [3]): < 0.0625 µg/mL
selectivity ratio [30]: > 500
CC50 [27]: > 32 µg/mL
Activity (Erythrocyte): Non-Toxic
